Data published in ChEMBL document CHEMBL1122641, “Synthesis and pharmacological activity of some 9-substituted delta 8-tetrahydrocannabinol analogues” (1984).

Key:
Format in all cases: functional
[1] = tested on: Mus musculus; test: Evaluation of hypothermia (after 1h) resulting from iv administration of compound at dose 20 mg/kg
Method in brief: (§1)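 Male ICR mice (22-30 g), housed in the laboratory 24 h before treatment; ambient 21-24 °C recorded. Rectal temperature was taken by thermistor probe (inserted 25 mm) just before iv injection of vehicle or drug (0.1 mL/10 g), then at 10-min intervals to 60 min. Value is the pre-injection minus 60-min temperature difference. At least six mice per dose.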

[2] = tested on: Mus musculus; test: Evaluation of hypothermia (after 1h) resulting from iv administration of compound at dose 30 mg/kg; method in brief: as §1
[3] = tested on: Mus musculus; test: Evaluation of spontaneous activity administered by iv route in mice
Method in brief: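 Male ICR mice (22-30 g), housed 24 h before treatment. Given vehicle or drug iv (0.1 mL/10 g), then immediately placed singly in photocell activity chambers; beam interruptions counted for 10 min. Counts expressed as percent of vehicle control. ED50 (mg/kg) with 95% confidence limits by Litchfield-Wilcoxon method. At least six mice per dose.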

[4] = tested on: Mus musculus; test: Evaluation of hypothermia (after 1h) resulting from iv administration of compound at dose 40 mg/kg; method in brief: as §1
[5] = tested on: Mus musculus; test: Evaluation of hypothermia (after 1h) resulting from iv administration of compound at dose 60 mg/kg; method in brief: as §1
[6] = tested on: Mus musculus; test: Evaluation of hypothermia (after 1h) resulting from iv administration of compound at dose 10 mg/kg; method in brief: as §1
[7] = tested on: Mus musculus; test: Evaluation of hypothermia (after 1h) resulting from iv administration of compound at dose 5 mg/kg; method in brief: as §1
[8] = tested on: Mus musculus; test: Evaluation of hypothermia (after 1h) resulting from iv administration of compound at dose 100 mg/kg; method in brief: as §1

`CCCCCc1cc(O)c2c(c1)OC(C)(C)[C@@H]1CC=C(C(C)O)CC21` (stereo partly drawn) showed a Hypothermic effect [1] of 0, a Hypothermic effect [2] of 0.8 and an ED50 [3] of 27 mg/kg. The Hypothermic effect [4] was 1.3.
`CCCCCc1cc(O)c2c(c1)OC(C)(C)[C@@H]1CC=C(CCCC)CC21` (stereo partly drawn) gave a Hypothermic effect [2] of 4.3, a Hypothermic effect [5] of 5 and an ED50 [3] of 32 mg/kg. It also gave a Hypothermic effect [6] of 0.3.
In the case of `CCCCCc1cc(O)c2c(c1)OC(C)(C)[C@@H]1CC=C(CCc3ccccc3)CC21` (stereo partly drawn), the Hypothermic effect [2] is reported as 0.3, the Hypothermic effect [5] is reported as 0.9 and the ED50 [3] is reported as 43 mg/kg. It also gave a Hypothermic effect [4] of 0.3.
`CCCCCc1cc(O)c2c(c1)OC(C)(C)[C@@H]1CC=C(C(O)CC)CC21` (stereo partly drawn) showed a Hypothermic effect [2] of -0.2, a Hypothermic effect [5] of 1.3 and an ED50 [3] of 39 mg/kg. The Hypothermic effect [6] was 0.4.
For `CCCCCc1cc(O)c2c(c1)OC(C)(C)[C@@H]1CC=C(C(C)C)CC21` (stereo partly drawn), the Hypothermic effect [1] was 1.2, the Hypothermic effect [2] was 0.8 and the Hypothermic effect [5] was 1.3. The ED50 [3] was 26 mg/kg.
Work on `CCCCCc1cc(O)c2c(c1)OC(C)(C)[C@@H]1CC=C(Cc3ccccc3)CC21` (stereo partly drawn) yielded a Hypothermic effect [1] of 0.9, a Hypothermic effect [2] of 1.1 and a Hypothermic effect [5] of 1.5. For the same compound, the ED50 [3] was 32 mg/kg and the Hypothermic effect [6] was 1.3.
Compound `CCCCCc1cc(O)c2c(c1)OC(C)(C)[C@@H]1CC=C(C)CC21` (stereo partly drawn) has a Hypothermic effect [1] of 3.4, a Hypothermic effect [7] of 0.9 and an ED50 [3] of 7.1 mg/kg. The Hypothermic effect [6] was 1.
For `CCCCCc1cc(O)c2c(c1)OC(C)(C)[C@@H]1CC=C(c3ccccc3)CC21` (stereo partly drawn), the Hypothermic effect [8] was 2.2, the Hypothermic effect [2] was 1.6 and the Hypothermic effect [5] was 0.3. For the same compound, the ED50 [3] was 67 mg/kg.
